An excerpt weighted towards active compounds, which were near 1.5% of everything screened.
PG9 binder = small molecules binding HIV-1 gp120 antibody PG9. inhibition, % at 6.7 µM. TR-FRET gp120-PG9 antibody binding. 360,000 tested, 0.43% active; in the data active = inhibition above about 8.5%
NR2E3 ag-1 = NR2E3 (human) agonism | Q9Y5X4 | GST-NR2E3/biotin-RetCOR TR-FRET, 1536-well | inhibition of corepressor binding, % at 4.78 µM | 320,000 tested, 0.12% active;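 active = percent inhibition above the cutoff of mean plus 3 SD of all tested compounds, set per screening campaign, cut at about 20% in these data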;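 also: 0% = DMSO wells and 100% = biotin wells as full block of FRET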
Target sequence (Q9Y5X4 whole entry, looked up): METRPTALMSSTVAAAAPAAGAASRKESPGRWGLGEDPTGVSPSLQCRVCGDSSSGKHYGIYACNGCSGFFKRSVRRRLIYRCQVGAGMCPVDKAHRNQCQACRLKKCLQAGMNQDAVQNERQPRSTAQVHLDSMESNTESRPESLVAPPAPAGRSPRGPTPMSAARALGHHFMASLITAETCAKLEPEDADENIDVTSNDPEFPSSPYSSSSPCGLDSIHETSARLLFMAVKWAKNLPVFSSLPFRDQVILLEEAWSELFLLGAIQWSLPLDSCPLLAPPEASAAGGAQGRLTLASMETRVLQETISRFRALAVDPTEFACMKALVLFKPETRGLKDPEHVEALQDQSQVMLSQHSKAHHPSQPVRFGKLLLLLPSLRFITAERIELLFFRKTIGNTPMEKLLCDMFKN
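Material – GST-tagged NR2E3 plus biotinylated RetCOR corepressor · Quantity – NR2E3 fusion 1.35 nM · Times – 5 h incubation at 4 °C · Medium – pH 7.5 Tris-based buffer · Technique – TR-FRET, Eu(K)-anti-GST donor, streptavidin-D2 acceptor, ex 340, em 617/671 nm · Benchmarks – high control biotin, low control 0.6% DMSO · Format – 1536-well plates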
NR2E3 ag-2 = agonists of human NR2E3 nuclear receptor. AID 602229. 360,000 tested, 0.35% active. Q9Y5X4. CHO-S Gal4-NCOR/VP16-NR2E3 two-hybrid, luciferase. inhibition of corepressor binding, % at 3.98 µM;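 active = inhibition above the mean of all tested compounds plus 3 SD, cut at about 70% in these data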;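 also: 0% = DMSO with NR2E3 transfected cells and 100% = cells lacking NR2E3 construct; higher means lower luciferase signal from less NR2E3 corepressor binding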
Rev-erbA mod = Rev-erb alpha (human) modulation. 370,000 tested, 0.79% active. P20393. Rev-erbα–FITC-DNA binding, fluorescence polarization, 90 min. activity, % at 10 µM;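 active = activity above about 14%, limit read from the data; passing the limit was not always enough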;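 also: 0% = DMSO wells with 35 nM protein and 100% = DMSO wells with 750 nM protein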
NR1D1 mod conf = confirmation of modulators of human Rev-erb alpha DNA binding. shares compounds with Rev-erbA mod. Rev-erb alpha FITC-DNA binding, fluorescence polarization, 90 min. 3,000 tested, 61% active. activation, % at 25 µM. AID 1259319;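 active = activation at or above a set limit, or at least 3 SD above the negative control mean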;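 also: 0% = 35 nM protein with DMSO and 100% = 750 nM protein high control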
RORg counter = RORgamma DNA-binding activity, dose-response counter-screen | shares compounds with Rev-erbA mod | purified RORgamma protein-FITC-DNA binding, fluorescence polarization | IC50, µM | 910 tested, 8% active;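 active = Compounds whose fitted half-maximal concentration for disrupting protein-DNA binding is below 10 micromolar; the record names Rev-erb in its text, so the target is in doubt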
Numbers without * were called inactive; i = inactive; · = no result given; ! = a repeat was not active.

SMILES | PG9 binder | NR2E3 ag-1 | NR2E3 ag-2 | Rev-erbA mod | NR1D1 mod conf | others
Cc1ccc(S(=O)(=O)N(C)c2ccc(OCC(=O)Nc3nc4c(ccc5ccccc54)s3)cc2)cc1 | -2 | -1 | -36 | 24* | 27*
O=C(CSc1ncnc2c1oc1ccccc12)Nc1ccc2c(c1)OCCO2 | 8 | -1 | 10 | 676* | 569* | RORg counter=i
COc1ccc(Cn2c(-c3ccccc3C)nc3c(c(=O)c4ccccc4n3C)c2=O)cc1 | 2 | 5 | -5 | 45* | 2
CCOC(=O)c1cnc2c(-c3ccc(Cl)cc3)c(C)nn2c1N | -2 | 2 | 6 | -1 | ·
CCOc1ccc(NC(=O)c2ccc(OC)cc2)cc1 | 1 | 2 | -48 | 4 | ·
Cc1nn(C)cc1NC(=O)C[C@H]1CC[C@H]2[C@@H](COc3ccc(NC(=O)Nc4ccccc4)cc3C(=O)N2C)O1 | · | · | · | 42* | 21*
COc1cc(OC)cc(-c2c(C#Cc3ccsc3)c3cc(-c4ccc5c(c4)OCO5)ccc3n2C)c1 | -6 | · | -26 | 26* | 26*
CCOc1ccc(NC(=O)CNC(=O)c2nn(-c3ccc(OC)cc3)c(=O)c3ccccc23)cc1 | 4 | 5 | 6 | 32* | 11
COC(=O)CSc1nc2ccc(C)cc2cc1C#N | -1 | -3 | -123 | 0 | ·
Cc1ccc(-c2cc(-c3nnc4sc(COc5ccccc5)nn34)[nH]n2)cc1 | · | · | · | 8 | ·
COc1ccccc1NC(=O)N1CCN(c2cccc(C(F)(F)F)c2)CC1 | 0 | 2 | -20 | 0 | ·
O=C(CSc1ncnc2c1oc1ccccc12)Nc1nccs1 | -4 | 0 | -4 | 32* | 25*
Nc1nc2ncccc2cc1C(=O)C1=C(c2ccccc2)Cc2ccccc21 | · | · | · | -2 | ·
Cc1cc(NC(=O)CSc2nc3c(C)ccc(C)c3cc2C#N)no1 | -14 | 0 | 1 | 75* | 36* | RORg counter=>40
COc1ccc(CNC(=O)CCCn2c(SCC#N)nc3cc4c(cc3c2=O)OCO4)cc1 | 0 | 2 | 22 | -3 | ·
CC1(Cc2ccccc2Cl)C(=O)Nc2ccc(OC(F)(F)F)cc21 (stereo not given) | 0 | · | -18 | 36* | 45* | RORg counter=>40
COC(=O)[C@H](CC(C)C)N(Cc1cn(Cc2ccc(C)cc2)nn1)S(=O)(=O)c1ccccc1Br | · | · | · | -6 | ·
COc1ccc(C2=NN(C(=O)CSc3nnc(C)n3C)C(c3ccco3)C2)cc1 (stereo not given) | -3 | 0 | 2 | -3 | ·
CC(C)(C)c1ccc(SC2=C[C@@]3(O)CC[C@@H](O)[C@@](Sc4ccc(C(C)(C)C)cc4)(C2=O)[C@H]3O)cc1 | -13 | · | 31 | 33* | 21*
CCOC(=O)c1nn(-c2ccc(F)cc2)c(=O)cc1OCC(=O)Nc1ccc(OCC)cc1 | -1 | -2 | -6 | 19* | -14
CCOC(=O)[C@]12CCCC=C1N(CCCOC)C(=O)[C@@H]2CC(=O)NCc1cccc(C(F)(F)F)c1 | · | · | · | -7 | ·
CN1/C(=C\C=C2/C(=O)Oc3ccccc3C2=O)C(C)(C)c2ccccc21 | -2 | 0 | · | 59* | 53* | RORg counter=>40
COC(=O)[C@H](C)NC(=O)[C@H](CC(C)C)NC(=O)OC(C)(C)C | · | · | · | 9 | ·
CCOC(=O)c1c(-c2ccccc2)csc1NC(=O)c1cccc(N2C(=O)CCC2=O)c1 | 1 | 1 | -12 | 26* | 9
COc1ccc(S(=O)(=O)N2CCCCCC2)cc1C(=O)Nc1ccc(C)cn1 | 0 | 5 | -12 | 101* | 30* | RORg counter=0.79*
SMILES | PG9 binder | NR2E3 ag-1 | NR2E3 ag-2 | Rev-erbA mod | NR1D1 mod conf | others
CC(=O)CC[C@@H]1CC[C@]2(CCCN(S(=O)(=O)C3CCCCC3)C2)O1 | · | · | · | -2 | ·
Cc1ccccc1-c1nnn(CC(=O)NCc2ccc3c(c2)OCO3)n1 | 1 | -2 | -7 | 0 | ·
COC(=O)[C@]12C[C@H](CC(=O)N3CCOCC3)C(=O)N(Cc3ccc4c(c3)OCO4)C1=C[C@H](C(C)C)O[C@@H]2C1CC1 | · | · | · | 2 | ·
O=C1COc2ccc(C(=O)COC(=O)Cc3c(F)cccc3Cl)cc2N1 | 0 | · | -21 | 0 | ·
CCCCNC(=O)c1cc2nc3c(c(C(F)(F)F)n2n1)CCc1ccccc1-3 | 0 | 0 | -6 | 30* | 7
CC(C)C[C@@H]1COc2cccc(F)c2S(=O)(=O)N1C | · | · | · | -3 | ·
CCCCCCSc1ccc(-c2nc3cc(C)ccn3c2NC2CCCCC2)cc1 | 2 | · | -26 | 20*! | -2
O=C(CCC(=O)N1CCN(C2c3ccccc3-c3ccccc32)CC1)Nc1nnc(C(F)(F)F)s1 | · | · | · | 4 | ·
CC(C)(C)N1Cc2nnn(Cc3ccccc3)c2-c2ccccc2S1(=O)=O | · | · | · | 1 | ·
Cc1ccc(NS(=O)(=O)c2c(C)nc3sccn3c2=O)cc1 | 0 | 1 | -16 | -4 | ·
CC(C)(C)c1ccc(C(=O)Nc2cc(Cl)ccc2-c2nn[nH]n2)cc1 | · | · | · | 2 | ·
COc1ccc2nc(SCC(=O)Nc3ccc4sc(C)nc4c3)c(C#N)cc2c1 | 6 | -2 | -5 | 92* | 123* | RORg counter=>40
CC(=O)N1CCc2c(sc(NC(=O)C3CC3)c2-c2nc3ccccc3s2)C1 | 0 | 6 | -20 | 170* | 5
CCOc1ccc(N=C(C)Nc2ccc(OCC)cc2)cc1 | · | · | · | -3 | ·
O=S1(=O)CC2c3ccc(F)cc3CN2CN1CCc1ccccc1 (stereo not given) | · | · | · | 3 | ·
CCCc1cc(=O)oc2cc(C)cc(OCC(=O)Nc3ccc(S(N)(=O)=O)cc3)c12 | 5 | -1 | 8 | 135* | 151* | RORg counter=i
Cc1cc(-c2nnc3sc(-c4ccc(Cl)cc4Cl)nn23)n[nH]1 | 6 | 3 | -18 | 45* | 40* | RORg counter=>40
O=C(C1CCN(c2ncnc3c2sc2cccc(F)c23)CC1)N1CCCCC1 | · | · | · | -9 | ·
Cc1nn(C)c(C)c1N1C(=O)c2cccc3c(Br)ccc(c23)C1=O | 4 | 5 | -8 | 0 | ·
CCOC(=O)c1c(NC(=S)NCCc2ccccc2)sc2c1CC(C(C)C)OC2 (stereo not given) | 1 | 4 | -59 | 26* | 25*
NC(=O)C1CCN(c2ccnc(Cl)n2)CC1 | · | · | · | -3 | ·
O=C(NCCc1ccc(F)cc1)Nc1ccc([N+](=O)[O-])cc1 | -1 | · | -38 | 5 | ·
CCC(C)(C)n1nnnc1CN1CCN(c2nc3cc(OC)ccc3cc2C#N)CC1 | -2 | -3 | 15 | 56* | 11
CN(C)c1ccc(C#Cc2ccc3cc(CCCO)oc(=O)c3c2)cc1 | 2 | 1 | -71 | 28* | 6
Cc1ccc(-c2nc3ccccc3s2)cc1NC(=O)c1cc(-n2cnnc2)ccc1Cl | 4 | 0 | -22 | 33* | 32* | RORg counter=>40
O=C(Nc1ccc(NC(=O)c2ccccc2Cl)c(Cl)c1)c1ccccn1 | · | · | · | 2 | ·
